Test results published in ChEMBL document CHEMBL4304798, “Iterative Optimization of the Cyclic Peptide SFTI-1 Yields Potent Inhibitors of Neutrophil Proteinase 3” (ACS Med Chem Lett, 2019).
Activity calls are given as the source filed them. No cut-off for these calls is given here. Positions of bridges follow the written chain, without caps; N, C: chain ends. Non-standard residues stand in square brackets, D forms with d. Residues, ends and D or L forms follow the SMILES beside them. ξ: configuration not given here. *: point of attachment. ClZ = O=C(OCc1ccccc1Cl)*; ξAbu = CCC(N)C(=O)O

What was measured:
[1] = Stability in human serum at 400 uM measured after 24 hrs by RP-HPLC analysis; assay type: ADME, cell-free; settings: read-out: Stability
Summary of the method: (§1)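 Peptides incubated in human serum at 37 °C and sampled over time. Values are mean ± SEM from three experiments.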

Neutrophil elastase = target: T1, Neutrophil elastase (Homo sapiens, UniProt P08246); assay: Inhibition of human neutrophil elastase using MeOSuc-AAPV-MCA as substrate by fluorescence based assay
T1 sequence (P08246 whole entry): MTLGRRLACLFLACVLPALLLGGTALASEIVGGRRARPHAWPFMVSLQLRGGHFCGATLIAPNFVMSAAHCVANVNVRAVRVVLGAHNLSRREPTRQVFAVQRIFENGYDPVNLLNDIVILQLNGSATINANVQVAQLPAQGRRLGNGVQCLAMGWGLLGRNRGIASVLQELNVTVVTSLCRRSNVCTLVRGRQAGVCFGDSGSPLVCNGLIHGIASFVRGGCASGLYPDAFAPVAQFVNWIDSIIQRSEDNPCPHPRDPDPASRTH

Trypsin = Trypsin (Homo sapiens, UniProt P07477+P07478+P35030); assay: Inhibition of recombinant human trypsin using Boc-VPR-MCA as substrate by fluorescence based assay; assay type: protein assay
Chymase = target: T2, Chymase (Homo sapiens, UniProt P23946); assay: Inhibition of recombinant human chymase expressed in Pichia pastoris using NleTDY-pNA as substrate by fluorescence based assay
T2 sequence (P23946 whole entry): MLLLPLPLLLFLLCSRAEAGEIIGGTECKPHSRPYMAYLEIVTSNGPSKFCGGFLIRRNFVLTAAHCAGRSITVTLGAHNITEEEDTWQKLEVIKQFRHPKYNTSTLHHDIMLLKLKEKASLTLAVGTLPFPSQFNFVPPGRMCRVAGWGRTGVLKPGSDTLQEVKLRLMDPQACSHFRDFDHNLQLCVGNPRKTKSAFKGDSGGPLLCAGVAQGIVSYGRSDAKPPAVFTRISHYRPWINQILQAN

Myeloblastin = target: T3, Myeloblastin (Homo sapiens, UniProt P24158); assay: Inhibition of purified human proteinase 3 using MeOSuc-AAPV-MCA as substrate by fluorescence based assay
T3 sequence (P24158 whole entry): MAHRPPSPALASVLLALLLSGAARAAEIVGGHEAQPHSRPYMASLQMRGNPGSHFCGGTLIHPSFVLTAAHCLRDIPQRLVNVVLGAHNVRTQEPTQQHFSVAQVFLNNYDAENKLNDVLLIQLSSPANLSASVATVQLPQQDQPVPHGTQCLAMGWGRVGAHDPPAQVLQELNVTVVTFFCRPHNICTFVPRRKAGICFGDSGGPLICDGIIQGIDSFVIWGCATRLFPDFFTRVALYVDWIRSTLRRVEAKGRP

[2] = target: T4, Neutrophil elastase (Homo sapiens) (UniProt P08246); assay: Inhibition of human neutrophil elastase at 2.5 to 40 nM using MeOSuc-AAPV-MCA as substrate by fluorescence based assay
T4 sequence (whole entry): T1 sequence (P08246 whole entry)

Prothrombin = Prothrombin (Homo sapiens, UniProt P00734); assay: Inhibition of recombinant human alpha thrombin using Boc-VPR-MCA as substrate by fluorescence based assay
Cathepsin G = target: T5, Cathepsin G (Homo sapiens, UniProt P08311); assay: Inhibition of human Cathepsin G using Suc-AAPF-MCA as substrate by fluorescence based assay
T5 sequence (P08311 whole entry): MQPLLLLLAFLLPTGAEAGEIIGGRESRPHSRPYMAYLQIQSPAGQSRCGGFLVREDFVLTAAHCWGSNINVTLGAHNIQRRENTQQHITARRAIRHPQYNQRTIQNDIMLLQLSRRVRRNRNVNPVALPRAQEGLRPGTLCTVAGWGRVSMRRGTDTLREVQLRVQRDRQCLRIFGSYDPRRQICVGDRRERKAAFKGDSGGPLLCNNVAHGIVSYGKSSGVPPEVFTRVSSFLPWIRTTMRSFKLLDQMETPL

Chymotrypsin = Chymotrypsin (Homo sapiens, UniProt Q99895+P17538+P40313+Q6GPI1); assay: Inhibition of human chymotrypsin using Suc-AAPF-MCA as substrate by fluorescence based assay; assay type: protein assay
[3] = Stability in human serum at 400 uM measured after 2 hrs by RP-HPLC analysis; assay type: ADME, cell-free; summary of the method: as §1
[4] = target: T6, Myeloblastin (Homo sapiens) (UniProt P24158); assay: Competitive inhibition of purified human proteinase 3 at 40 nM using MeOSuc-AAPV-MCA as substrate by fluorescence based assay
T6 sequence (whole entry): T3 sequence (P24158 whole entry)
Summary of the method: (§2)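 Competitive inhibition screen against PR3, with each peptide variant tested at two fixed inhibitor concentrations.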

[5] = target: T6, Myeloblastin (Homo sapiens); assay: Competitive inhibition of purified human proteinase 3 at 160 nM using MeOSuc-AAPV-MCA as substrate by fluorescence based assay; summary of the method: as §2

Structure (SMILES)	inhibition activity (active/inactive) [5]	remaining at 24 h, 400 µM [1]	Ki (Neutrophil elastase)	IC50 (Trypsin)	IC50 (Chymase)	Ki (Myeloblastin)	IC50 (Prothrombin)	IC50 (Cathepsin G)	further results
CCC1NC(=O)[C@H](Cc2ccc(O)cc2)NC(=O)[C@@H]2CSSC[C@H](NC(=O)[C@H]([C@@H](C)CC)NC(=O)[C@@H]3CCCN3C(=O)[C@@H]3CCCN3C(=O)[C@H](Cc3ccc(O)cc3)NC(=O)[C@H](CO)NC1=O)C(=O)N[C@@H](CC(N)=O)C(=O)N1CCC[C@H]1C(=O)N[C@@H](CC(N)=O)C(=O)NCC(=O)N[C@@H](Cc1ccc(-c3ccccc3)cc1)C(=O)N2 (stereo partly drawn) (HELM PEPTIDE1{[O=C([C@H](Cc1ccc(-c2ccccc2)cc1)N[*:1])[*:2]].C.Y.[CCC(N[*:1])C(=O)[*:2]].S.Y.P.P.I.C.N.P.N.G}$PEPTIDE1,PEPTIDE1,2:R3-10:R3|PEPTIDE1,PEPTIDE1,1:R1-14:R2$$$V2.0)	–	90 to 95%	0.024 µM	> 10 µM	> 10 µM	0.017 µM	> 10 µM	> 10 µM	inhibition [2]: Active; IC50 (Chymotrypsin): > 10 µM
CC[C@H](C)[C@@H]1NC(=O)[C@@H]2CCCN2C(=O)[C@@H]2CCCN2C(=O)[C@H]([C@@H](C)CC)NC(=O)[C@H](CO)NC(=O)[C@H](CCCCN)NC(=O)[C@H]([C@@H](C)O)NC(=O)[C@@H](NC(=O)[C@H](CCCNC(=N)N)NC(=O)CN)CSSC[C@@H](C(=O)N[C@@H](Cc2ccccc2)C(=O)N2CCC[C@H]2C(=O)N[C@@H](CC(=O)O)C(=O)O)NC1=O	–	–	–	–	–	–	–	–	Stability [3]: Unstable
CCC1NC(=O)[C@H](Cc2ccc(O)cc2)NC(=O)[C@@H]2CSSC[C@H](NC(=O)[C@H]([C@@H](C)CC)NC(=O)[C@@H]3CCCN3C(=O)[C@@H]3CCCN3C(=O)[C@H](Cc3ccc(O)cc3)NC(=O)[C@H](CO)NC1=O)C(=O)N[C@@H](CC(N)=O)C(=O)N1CCC[C@H]1C(=O)N[C@@H](CC(N)=O)C(=O)NCC(=O)N[C@@H]([C@@H](C)O)C(=O)N2 (stereo partly drawn) (HELM PEPTIDE1{C.N.P.N.G.T.C.Y.[CCC(N[*:1])C(=O)[*:2]].S.Y.P.P.I}$PEPTIDE1,PEPTIDE1,1:R3-7:R3|PEPTIDE1,PEPTIDE1,1:R1-14:R2$$$V2.0)	–	90 to 95%	0.0032 µM	> 10 µM	> 10 µM	0.007 µM	> 10 µM	> 10 µM	inhibition [4]: Active; IC50 (Chymotrypsin): > 10 µM
CCCC1NC(=O)[C@H](Cc2ccc(O)cc2)NC(=O)[C@@H]2CSSC[C@H](NC(=O)[C@H]([C@@H](C)CC)NC(=O)[C@@H]3CCCN3C(=O)[C@@H]3CCCN3C(=O)[C@H](Cc3ccc(O)cc3)NC(=O)[C@H](CO)NC1=O)C(=O)N[C@@H](CC(N)=O)C(=O)N1CCC[C@H]1C(=O)N[C@@H](CC(N)=O)C(=O)NCC(=O)N[C@@H](Cc1ccc(-c3ccccc3)cc1)C(=O)N2 (stereo partly drawn) (HELM PEPTIDE1{[O=C([C@H](Cc1ccc(-c2ccccc2)cc1)N[*:1])[*:2]].C.Y.[CCCC(N[*:1])C(=O)[*:2]].S.Y.P.P.I.C.N.P.N.G}$PEPTIDE1,PEPTIDE1,2:R3-10:R3|PEPTIDE1,PEPTIDE1,1:R1-14:R2$$$V2.0)	–	90 to 95%	0.016 µM	> 10 µM	> 10 µM	0.0061 µM	> 10 µM	> 5 µM	Ki (Chymotrypsin): 0.463 µM
CCC1NC(=O)[C@H](Cc2ccc(O)cc2)NC(=O)[C@@H]2CSSC[C@H](NC(=O)[C@H]([C@@H](C)CC)NC(=O)[C@@H]3CCCN3C(=O)[C@@H]3CCCN3C(=O)[C@H](Cc3c[nH]c4ccccc34)NC(=O)[C@H](CO)NC1=O)C(=O)N[C@@H](CC(N)=O)C(=O)N1CCC[C@H]1C(=O)N[C@@H](CC(N)=O)C(=O)NCC(=O)N[C@@H]([C@@H](C)O)C(=O)N2 (stereo partly drawn) (HELM PEPTIDE1{C.N.P.N.G.T.C.Y.[CCC(N[*:1])C(=O)[*:2]].S.W.P.P.I}$PEPTIDE1,PEPTIDE1,1:R3-7:R3|PEPTIDE1,PEPTIDE1,1:R1-14:R2$$$V2.0)	–	–	–	–	–	–	–	–	inhibition [4]: Active
CCC1NC(=O)[C@H](Cc2ccc(O)cc2)NC(=O)[C@@H]2CSSC[C@H](NC(=O)[C@H]([C@@H](C)CC)NC(=O)[C@@H]3CCCN3C(=O)[C@@H]3CCCN3C(=O)[C@H](Cc3ccc(O)cc3)NC(=O)[C@H](CO)NC1=O)C(=O)N[C@@H](CC(N)=O)C(=O)N1CCC[C@H]1C(=O)N[C@@H](CC(N)=O)C(=O)NCC(=O)N[C@@H](CCCCNC(=O)OCc1ccccc1Cl)C(=O)N2 (stereo partly drawn) (cyclo(CNPNGK(ClZ)CY[ξAbu]SYPPI); disulfide 1-7)	–	–	–	–	–	–	–	–	inhibition [2]: Active

Now from value to molecule, other results behind:

inhibition activity (active/inactive) [5]	Structure (SMILES)	remaining at 24 h, 400 µM [1]	Ki (Neutrophil elastase)	IC50 (Trypsin)	IC50 (Chymase)	Ki (Myeloblastin)	IC50 (Prothrombin)	IC50 (Cathepsin G)	further results
Active	CCC1NC(=O)[C@H](Cc2ccc(O)cc2)NC(=O)[C@@H]2CSSC[C@H](NC(=O)[C@H]([C@@H](C)CC)NC(=O)[C@@H]3CCCN3C(=O)[C@@H]3CCCN3C(=O)[C@H](CC(=O)O)NC(=O)[C@H](CO)NC1=O)C(=O)N[C@@H](CC(N)=O)C(=O)N1CCC[C@H]1C(=O)N[C@@H](CC(N)=O)C(=O)NCC(=O)N[C@@H]([C@@H](C)O)C(=O)N2 (stereo partly drawn) (HELM PEPTIDE1{C.N.P.N.G.T.C.Y.[CCC(N[*:1])C(=O)[*:2]].S.D.P.P.I}$PEPTIDE1,PEPTIDE1,1:R3-7:R3|PEPTIDE1,PEPTIDE1,1:R1-14:R2$$$V2.0)	–	–	–	–	–	–	–	–
Active	CCC1NC(=O)[C@H](CC(=O)O)NC(=O)[C@@H]2CSSC[C@H](NC(=O)[C@H]([C@@H](C)CC)NC(=O)[C@@H]3CCCN3C(=O)[C@@H]3CCCN3C(=O)[C@H](Cc3ccc(O)cc3)NC(=O)[C@H](CO)NC1=O)C(=O)N[C@@H](CC(N)=O)C(=O)N1CCC[C@H]1C(=O)N[C@@H](CC(N)=O)C(=O)NCC(=O)N[C@@H]([C@@H](C)O)C(=O)N2 (stereo partly drawn) (HELM PEPTIDE1{C.D.[CCC(N[*:1])C(=O)[*:2]].S.Y.P.P.I.C.N.P.N.G.T}$PEPTIDE1,PEPTIDE1,1:R3-9:R3|PEPTIDE1,PEPTIDE1,1:R1-14:R2$$$V2.0)	–	–	–	–	–	–	–	–
Active	CCC1NC(=O)[C@H](Cc2ccc(O)cc2)NC(=O)[C@@H]2CSSC[C@H](NC(=O)[C@H]([C@@H](C)CC)NC(=O)[C@@H]3CCCN3C(=O)[C@@H]3CCCN3C(=O)[C@H](CCC(=O)O)NC(=O)[C@H](CO)NC1=O)C(=O)N[C@@H](CC(N)=O)C(=O)N1CCC[C@H]1C(=O)N[C@@H](CC(N)=O)C(=O)NCC(=O)N[C@@H]([C@@H](C)O)C(=O)N2 (stereo partly drawn) (HELM PEPTIDE1{C.N.P.N.G.T.C.Y.[CCC(N[*:1])C(=O)[*:2]].S.E.P.P.I}$PEPTIDE1,PEPTIDE1,1:R3-7:R3|PEPTIDE1,PEPTIDE1,1:R1-14:R2$$$V2.0)	–	–	–	–	–	–	–	–
Active	CCC1NC(=O)[C@H](CC(=O)O)NC(=O)[C@@H]2CSSC[C@H](NC(=O)[C@H]([C@@H](C)CC)NC(=O)[C@@H]3CCCN3C(=O)[C@@H]3CCCN3C(=O)[C@H](CC(=O)O)NC(=O)[C@H](CO)NC1=O)C(=O)N[C@@H](CC(N)=O)C(=O)N1CCC[C@H]1C(=O)N[C@@H](CC(N)=O)C(=O)NCC(=O)N[C@@H]([C@@H](C)O)C(=O)N2 (stereo partly drawn) (HELM PEPTIDE1{C.D.[CCC(N[*:1])C(=O)[*:2]].S.D.P.P.I.C.N.P.N.G.T}$PEPTIDE1,PEPTIDE1,1:R3-9:R3|PEPTIDE1,PEPTIDE1,1:R1-14:R2$$$V2.0)	–	–	–	–	–	–	–	–
